Reference: ChEMBL document CHEMBL3045555, “Structure elucidation and antifungal activity of an anthracycline antibiotic, daunomycin, isolated from Actinomadura roseola” (J Agric Food Chem, 2000)
The source made the active and inactive calls. The rule behind the calls is not given here.

Assays:
Phytophthora capsici [1] = assay: Antifungal activity against Phytophthora capsici in pepper plants assessed as decrease in Phytophthora blight disease at 100 ug/ml; assay type: functional, organism-based
Outline: (§1)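 Pepper plants raised at 28 °C with 16 h light per day. Antibiotic in methanol, diluted, was sprayed onto plants at first-branch stage 1 day before inoculation. Stems were slit 1 cm above soil and covered with cotton soaked in 1 × 105 zoospores mL-1 P. capsici, then taped. Disease was rated daily on a 0–5 severity scale; values are means of 10 plants per treatment.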

Phytophthora capsici [2] = assay: Antifungal activity against Phytophthora capsici in pepper plants assessed as decrease in Phytophthora blight disease at 50 ug/ml; assay type: functional, organism-based; outline: as §1

In the case of `COCC(=O)N(c1c(C)cccc1C)C(C)C(=O)OC` (configuration not stated), the Activity (Phytophthora capsici [1]) is reported as “Active” and the Activity (Phytophthora capsici [2]) is reported as “Active”.
